Experimental data: ChEMBL document CHEMBL4041542, “Synthesis and biological characterisation of ester and amide derivatives of fusidic acid as antiplasmodial agents” (Bioorg Med Chem Lett, 2017)

How the values were obtained:
[1] = system: Plasmodium falciparum; experiment: Potency index, ratio of fusidic acid IC50 to compound IC50 for chloroquine-sensitive Plasmodium falciparum NF54; type: functional
Summary of the method: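 Chloroquine-sensitive P. falciparum NF54 was tested with the lactate dehydrogenase assay, using chloroquine and artesunate as reference drugs. The index is fusidic acid's IC50 divided by the compound's IC50, both against NF54.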

[2] = Selectivity index, ratio of IC50 for CHO cells to IC50 for chloroquine-sensitive Plasmodium falciparum NF54; type: toxicity; details: hamster, read-out: Ratio IC50
Summary of the method: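 IC50 against Chinese hamster ovary cells (cytotoxicity) was divided by IC50 against P. falciparum NF54. NF54 IC50 came from the lactate dehydrogenase assay, with chloroquine and artesunate as references.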

[3] = system: Plasmodium falciparum; experiment: Antiplasmodial activity against chloroquine-resistant Plasmodium falciparum K1 by [3H]hypoxanthine incorporation assay; type: functional
Summary of the method: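 Multidrug-resistant K1 strain of P. falciparum tested in vitro with a modified [3H]hypoxanthine incorporation assay. IC50 determined. Chloroquine and artesunate served as reference drugs in every experiment.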

[4] = system: Plasmodium falciparum; experiment: Antiplasmodial activity against chloroquine-sensitive Plasmodium falciparum NF54 by LDH assay; type: functional
Summary of the method: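 In vitro test on the chloroquine-sensitive NF54 strain of P. falciparum, read out by the lactate dehydrogenase assay. Reported as IC50. Chloroquine and artesunate were included as reference drugs in all experiments.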

[5] = system: Plasmodium falciparum; experiment: Potency index, ratio of fusidic acid IC50 to compound IC50 for chloroquine-resistant Plasmodium falciparum K1; type: functional
[6] = system: CHO; experiment: Cytotoxicity against CHO cells; type: cell-based; details: Cricetulus griseus
[7] = Stability of the compound assessed as Plasmodium falciparum NF54 esterase-mediated fusidic acid release at 0.5 uM up to 48 hrs by LC-MS/MS analysis; type: ADME; details: plasmodium falciparum nf54, isolated protein

Row | SMILES | Ratio IC50 [1] | selectivity ratio [2] | IC50 [3] [nM] | IC50 [4] [nM] | Ratio IC50 [5] | IC50 [6] [nM] | Stability [7]
1 | CC(=O)O[C@H]1C[C@@]2(C)[C@@H](C[C@@H](O)[C@H]3[C@@]4(C)CC[C@@H](O)[C@@H](C)[C@@H]4CC[C@@]32C)/C1=C(\CCC=C(C)C)C(=O)Oc1cc(C)ccc1C | 4 - 49 | 34 | 1400 | 3000 | 5 - 17 | 103000 | 
2 | CC(=O)O[C@H]1C[C@@]2(C)[C@@H](C[C@@H](O)[C@H]3[C@@]4(C)CC[C@@H](O)[C@@H](C)[C@@H]4CC[C@@]32C)/C1=C(\CCC=C(C)C)C(=O)Oc1ccc(Br)cc1 | 20 - 28 | 45 | 1600 | 2100 | 12 - 14 | 95300 | 
3 | CCCCCCCCOC(=O)/C(CCC=C(C)C)=C1\[C@@H](OC(C)=O)C[C@@]2(C)[C@H]1C[C@@H](O)[C@H]1[C@@]3(C)CC[C@@H](O)[C@@H](C)[C@@H]3CC[C@@]12C | 4 - 49 | 20 | 1600 | 4600 | 5 - 17 | 92400 | 
4 | COc1cccc(OC(=O)/C(CCC=C(C)C)=C2\[C@@H](OC(C)=O)C[C@@]3(C)[C@H]2C[C@@H](O)[C@H]2[C@@]4(C)CC[C@@H](O)[C@@H](C)[C@@H]4CC[C@@]23C)c1 | 4 - 49 | 48 | 1300 | 1800 | 5 - 17 | 86400 | 
5 | CCOC(=O)/C(CCC=C(C)C)=C1\[C@@H](OC(C)=O)C[C@@]2(C)[C@H]1C[C@@H](O)[C@H]1[C@@]3(C)CC[C@@H](O)[C@@H](C)[C@@H]3CC[C@@]12C | 4 - 49 | 19 | 2200 | 3400 | 5 - 17 | 65500 | Stable
6 | CC(=O)O[C@H]1C[C@@]2(C)[C@@H](C[C@@H](O)[C@H]3[C@@]4(C)CC[C@@H](O)[C@@H](C)[C@@H]4CC[C@@]32C)/C1=C(\CCC=C(C)C)C(=O)Oc1ccc(Cl)cc1 | 20 - 28 | 31 | 1400 | 2300 | 12 - 14 | 71600 | 
7 | CC(=O)O[C@H]1C[C@@]2(C)[C@@H](C[C@@H](O)[C@H]3[C@@]4(C)CC[C@@H](O)[C@@H](C)[C@@H]4CC[C@@]32C)/C1=C(\CCC=C(C)C)C(=O)Oc1ccc(Cl)c(Cl)c1 | 4 - 49 | 26 | 2200 | 3600 | 5 - 17 | 95000 | 
8 | CC(=O)O[C@H]1C[C@@]2(C)[C@@H](C[C@@H](O)[C@H]3[C@@]4(C)CC[C@@H](O)[C@@H](C)[C@@H]4CC[C@@]32C)/C1=C(\CCC=C(C)C)C(=O)Oc1cc(Cl)cc(Cl)c1 | 4 - 49 | 41 | 1100 | 2000 | 5 - 17 | 81900 | 
9 | CC(=O)O[C@H]1C[C@@]2(C)[C@@H](C[C@@H](O)[C@H]3[C@@]4(C)CC[C@@H](O)[C@@H](C)[C@@H]4CC[C@@]32C)/C1=C(\CCC=C(C)C)C(=O)Oc1cccc(Br)c1 | 4 - 49 | 38 | 1600 | 2600 | 5 - 17 | 98300 | 
10 | CC(=O)O[C@H]1C[C@@]2(C)[C@@H](C[C@@H](O)[C@H]3[C@@]4(C)CC[C@@H](O)[C@@H](C)[C@@H]4CC[C@@]32C)/C1=C(\CCC=C(C)C)C(=O)Oc1cccc(F)c1 | 4 - 49 | 34 | 2000 | 2600 | 5 - 17 | 89400 | 
11 | CC(=O)O[C@H]1C[C@@]2(C)[C@@H](C[C@@H](O)[C@H]3[C@@]4(C)CC[C@@H](O)[C@@H](C)[C@@H]4CC[C@@]32C)/C1=C(\CCC=C(C)C)C(=O)Oc1ccc(C)cc1C | 4 - 49 | 41 | 1400 | 2400 | 5 - 17 | 98900 | 
12 | CCCCCCCCCCCCOC(=O)/C(CCC=C(C)C)=C1\[C@@H](OC(C)=O)C[C@@]2(C)[C@H]1C[C@@H](O)[C@H]1[C@@]3(C)CC[C@@H](O)[C@@H](C)[C@@H]3CC[C@@]12C |  |  | > 14600 | > 100000 |  | > 146000 | 
13 | CC[C@H]1CN2CCc3cc(OC)c(OC)cc3[C@@H]2C[C@@H]1C[C@H]1NCCc2cc(OC)c(OC)cc21 [EMETINE] |  |  |  |  |  | 178 | 
